Laboratory results taken from ChEMBL document CHEMBL2086283, “Novel 4-aminoquinoline-pyrimidine based hybrids with improved in vitro and in vivo antimalarial activity” (ACS Med Chem Lett, 2012).
Calls of active or inactive are those of the source. No cut-off for these calls is given here.

Key:
[1] = tested on: Plasmodium berghei; test: Antimalarial activity Plasmodium berghei infected in mouse assessed as mean survival time at 100 mg/kg, po administered QD for 3 days (reference value: 15.2 days); assay type: functional
[2] = tested on: Plasmodium berghei; test: Antimalarial activity Plasmodium berghei infected in mouse assessed as cure from infection at 100 mg/kg, po administered QD for 3 days measured on day 28; assay type: functional, organism-based; design: dose 100 mg/kg
Summary of the method: (§1)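 P. berghei-infected mice, 5 per group, dosed by oral gavage once daily on days 0, 1 and 2 postinfection, with a vehicle control arm. Mice were followed to day 28 postinfection for apparent toxicity, parasitemia and survival. Parasitemia suppression is expressed against mean vehicle-control parasitemia set as 100%, and cure is the number cured per 5 mice.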

[3] = tested on: HepG2; test: Cytotoxicity against human HepG2 cells up to 60 uM after 48 hrs by neutral red assay; assay type: cell-based; settings: hepg2, 48 h
Summary of the method: (§2)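 Mammalian cell cytotoxicity was measured as IC50 in Vero (monkey kidney fibroblasts), LLC-PK11 (pig kidney epithelial) and HepG2 (human hepatoma) cells. The highest concentration tested was 60 μM. Values are the mean of two independent experiments ± SD.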

[4] = tested on: Plasmodium berghei; test: Antimalarial activity against Plasmodium berghei infected in mouse assessed as suppression in parasitemia at 100 mg/kg, po administered QD for 3 days measured on day 7 relative to control; assay type: functional; summary of the method: as §1
[5] = tested on: Vero; test: Cytotoxicity against african green monkey Vero cells up to 60 uM after 48 hrs by neutral red assay; assay type: cell-based; settings: chlorocebus sabaeus; summary of the method: as §2
[6] = tested on: Mus musculus; test: Toxicity in mouse infected with Plasmodium berghei assessed as host survival at 100 mg/kg, po administered QD for 3 days measured on day 28; assay type: organism-based; design: dose 100 mg/kg, route oral; settings: in vivo, 72 h
[7] = tested on: Plasmodium berghei; test: Antimalarial activity against Plasmodium berghei infected in mouse assessed as suppression in parasitemia at 100 mg/kg, po administered QD for 3 days measured on day 5 relative to control; assay type: functional; summary of the method: as §1
[8] = Cytotoxicity against pig LLC-PK11 cells up to 60 uM after 48 hrs by neutral red assay; assay type: cell-based, Sus scrofa; settings: llc-pk11, 48 h; summary of the method: as §2
[9] = Selectivity index, ratio of IC50 for african green monkey Vero cells to IC50 for chloroquine-sensitive Plasmodium falciparum D6; assay type: toxicity, cell-based; settings: read-out: Ratio IC50
Summary of the method: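 SI is the IC50 for cytotoxicity to Vero cells (monkey kidney fibroblasts) divided by the antimalarial IC50 against the named P. falciparum clone. Cytotoxicity was tested up to 60 μM.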

[10] = tested on: Vero; test: Cytotoxicity against african green monkey Vero cells after 48 hrs by neutral red assay; assay type: cell-based; settings: chlorocebus sabaeus; summary of the method: as §2
[11] = tested on: Plasmodium falciparum; test: Antiplasmodial activity against chloroquine-resistant Plasmodium falciparum W2 infected in red blood cells up to 19 uM after 72 hrs by parasitic LDH assay; assay type: functional, organism-based
Summary of the method: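 In vitro P. falciparum growth inhibition (D6 CQ-sensitive clone; W2 CQ-resistant clone). IC50 is the concentration giving 50% growth inhibition. Values are the average of two independent experiments ± SD. Highest concentration tested 19 μM.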

Row | Compound | MST [1] | Activity [2] | Activity [3] | Activity [4] | Activity [5] | Activity [6] | Activity [7] | Activity [8] | selectivity ratio [9] | IC50 [10] | Activity [11]
1 | CCN(CC)CCCC(C)Nc1ccnc2cc(Cl)ccc12 (stereo unspecified) [CHLOROQUINE] | 28 days | inactive | Non-toxic | 100% | Non-toxic | Non-toxic | 100% | Non-toxic |  |  | 
2 | CCc1nc(N)nc(N)c1-c1ccc(Cl)cc1 [PYRIMETHAMINE] |  |  |  |  |  |  |  |  | 1820 | 18.2 µM | inactive
